Series [1] concerns HCT-116. Kind of series: Induction of morphological changes in human HCT-116 cells assessed as development of long elongations from filamentous protrusions resembling filopodia at 0.5 uM incubated for 48 hrs by inverted phase-contrast microscopic analysis. In kind it is functional, cell-based.
In series [2] the test system is HCT-116. Put plainly: Cytotoxicity against human HCT-116 cells assessed as reduction in colony formation treated for 48 hrs and measured after 10 days post last treatment by crystal violet staining based analysis. In kind it is functional, cell-based. Conditions: dose 0.1-5 µM, time 9.0 day, in the assay text read “7 days” for “10 days”. The method, boiled down:
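HCT116 seeded at 5×10^4 cells/well. After 24 h, treated 48 h at 0.1–0.5 and 5 µM, then grown a further 7 days. Fixed and stained 30 min with 6.0% glutaraldehyde plus 0.5% crystal violet, then washed. Dye taken up in 5% acetic acid and read at 592 nm.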

Series [3] concerns HCT-116. Put plainly: Induction of cell death in human HCT-116 cells assessed as loss of membrane integrity at 0.5 uM incubated for 48 hrs by acridine orange and ethidium bromide staining based fluorescence microscopic analysis. In kind it is functional. The method, boiled down:
(§1)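 HCT116 on coverslips (5×10^4 cells/well), 24 h attachment, then exposed 48 h to 0.5 µM. PBS-washed and stained a few minutes with a 1:1 mix of acridine orange (100 µg/mL) and ethidium bromide (100 µg/mL). Viewed at once by fluorescence microscopy at 640X, scoring green vs orange nuclei and punctate cytoplasmic staining.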

Series [4] deals with HCT-116. Put plainly: Induction of morphological changes in human HCT-116 cells assessed as appearance of actin rich long elongations at 0.5 uM incubated for 48 hrs by rhodamine-phalloidin staining based fluorescence microscopic analysis. In kind it is functional, cell-based. A digest of the protocol: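 HCT116 on coverslips, treated 48 h at 0.5 µM. Fixed in cold methanol 15 min, permeabilized 15 min in 0.1% Triton X-100/PBS. Stained with 0.165 µM rhodamine-phalloidin for 40 min in the dark at room temperature. Imaged at 640X.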

For series [5], the system named is HCT-116. Kind of series: Induction of intracellular ROS generation in human HCT-116 cells at IC50 measured after 48 hrs by DCFH-DA staining based fluorescence microscopic analysis. In kind it is functional, cell-based. The method, boiled down: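 HCT116 on coverslips at 5×10^4 cells/well, treated 48 h at the IC50 concentration. Loaded with 10 µM DCFH-DA for 30 min at 37 °C, then imaged by fluorescence microscopy at 640X.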

The subject of series [6] is HCT-116. Kind of series: Induction of cell death in human HCT-116 cells assessed as appearance of neutral pH vacuoles originated from engulfment of extracellular fluid at 0.5 uM incubated for 48 hrs by acridine orange and ethidium bromide staining based fluorescence microscopic analysis. In kind it is functional. A digest of the protocol:
as §1

Series [7] has as its system HCT-116. Put plainly: Induction of morphological changes in human HCT-116 cells assessed as leakage and perforation of cell membranes at 0.5 uM incubated for 48 hrs by scanning electron microscopic analysis. In kind it is functional, cell-based. The method, boiled down: (§2)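 HCT116 on coverslips, treated 48 h at 0.5 µM. Coverslips rinsed in PBS pH 7.4, fixed in 4% glutaraldehyde for 30 min at 4 °C, then imaged by scanning electron microscopy at 5000X and 20000X.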

The test system of series [8] is HCT-116. Kind of series: Induction of morphological changes in human HCT-116 cells assessed as appearance of flattened cells at 0.5 uM incubated for 48 hrs by scanning electron microscopic analysis. In kind it is functional, cell-based. A digest of the protocol:
as §2

Series [9] concerns HCT-116. Kind of series: Induction of morphological changes in human HCT-116 cells assessed as reduction in cell clumps at 0.5 uM incubated for 48 hrs by inverted phase-contrast microscopic analysis. In kind it is functional, cell-based.
Series [10] concerns HCT-116. Kind of series: Inhibition of epithelial mesenchymal transition in human HCT-116 cells assessed as effect on vimentin protein expression at 0.5 uM incubated for 48 hrs by Western blot analysis. In kind it is functional, cell-based. A general note: In western blotting, separated proteins are transferred to a membrane and probed.
Series [11] has as its system HCT-116. Put plainly: Inhibition of epithelial mesenchymal transition in human HCT-116 cells assessed as effect on E-cadherin protein expression at 0.5 uM incubated for 48 hrs by Western blot analysis. In kind it is functional, cell-based.
In series [12] the test system is HCT-116. Kind of series: Induction of morphological changes in human HCT-116 cells assessed as appearance of elongated fusiform-shaped cells at 0.5 uM incubated for 48 hrs by scanning electron microscopic analysis. In kind it is functional, cell-based. The method, boiled down:
as §2

Series [13] concerns HCT-116. Kind of series: Induction of morphological changes in human HCT-116 cells assessed as appearance of long and thin filopodia at 0.5 uM incubated for 48 hrs by scanning electron microscopic analysis. In kind it is functional, cell-based. A digest of the protocol:
as §2

In series [14] the test system is HCT-116. Put plainly: Induction of morphological changes in human HCT-116 cells assessed as appearance of filamentous protrusions at 0.5 uM incubated for 48 hrs by inverted phase-contrast microscopic analysis. In kind it is functional, cell-based.
A further series has as its system MCF7. Put plainly: Induction of morphological changes in human MCF7 cells assessed as appearance of flattened cells at 1 uM incubated for 48 hrs by inverted phase-contrast microscopic analysis. In kind it is functional, cell-based.
For series [15], the system named is HCT-116. Put plainly: Induction of cell death in human HCT-116 cells assessed as increase in orange fluorescence at 0.5 uM incubated for 48 hrs by acridine orange and ethidium bromide staining based fluorescence microscopic analysis. In kind it is functional. A digest of the protocol: as §1
Series [16] relates to HCT-116. Put plainly: Induction of morphological changes in human HCT-116 cells assessed as alteration in intercellular adhesion at 0.5 uM incubated for 48 hrs by scanning electron microscopic analysis. In kind it is functional, cell-based. A digest of the protocol:
as §2

Series [17] has as its system HCT-116. Put plainly: Induction of apoptosis in human HCT-116 cells assessed as chromatin condensation at 0.5 uM incubated for 48 hrs by Hoechst 33342 staining based analysis. In kind it is functional, cell-based. A digest of the protocol:
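HCT116 on coverslips at 5×10^4 cells/well, treated 48 h at 0.5 µM after 24 h attachment. PBS-washed, stained 10 min with Hoechst 33342 (final 1 µg/ml). Nuclei inspected at once by fluorescence microscopy at 640X for chromatin condensation and nuclear fragmentation.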

In series [18] the test system is HCT-116. Put plainly: Induction of cell death in human HCT-116 cells assessed as membrane blebbing at 0.5 uM incubated for 48 hrs by acridine orange and ethidium bromide staining based fluorescence microscopic analysis. In kind it is functional. A digest of the protocol:
as §1

Series [19] in a line: Selectivity index, ratio of IC50 for hTERT-RPE1 cells to IC50 for human MCF7 cells. In kind it is toxicity. The conditions noted are these: hTERT-RPE1 cells versus MCF7 cells, read-out: Ratio IC50. A digest of the protocol:
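Ratio of the hTERT-RPE-1 MTT IC50 to the IC50 in HCT116 or MCF-7. Each IC50 comes from a 48 h MTT assay (0.078–80 µM, sigmoidal fit), three experiments in triplicate.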

The test system of series [20] is HCT-116. Kind of series: Induction of cell death in human HCT-116 cells assessed as effect on Bcl2 protein expression at 0.5 uM incubated for 48 hrs by Western blot analysis. In kind it is functional, cell-based.
In series [21] the test system is HCT-116. Put plainly: Induction of morphological changes in human HCT-116 cells assessed as intensive membrane ruffling and blebbing at 0.5 uM incubated for 48 hrs by scanning electron microscopic analysis. In kind it is functional, cell-based. A digest of the protocol:
as §2

The subject of another series is TERT-RPE1. Kind of series: Induction of morphological changes in hTERT-RPE1 cells at 5 uM incubated for 48 hrs by inverted phase-contrast microscopic analysis. In kind it is toxicity, cell-based. Conditions: human, tert-rpe1, 48 h.
Series [22] has as its system HCT-116. Kind of series: Induction of morphological changes in human HCT-116 cells assessed as massive vacuolization at 0.5 uM incubated for 48 hrs by scanning electron microscopic analysis. In kind it is functional, cell-based. The method, boiled down:
as §2

Activity calls are given as the source filed them. The calls are words filed in the database; no cut-off is given here.

Take `O=C(c1cc(Br)ccc1O)c1[nH]c(Cl)c(Br)c1Br`: the result with HCT-116 [1], in the series with HCT-116 [3], with HCT-116 [4], with HCT-116 [5], in the series with HCT-116 [6] and with HCT-116 [7] was Active. In addition, the outcome with HCT-116 [8], in the series with HCT-116 [9], with HCT-116 [12], in the series on HCT-116 [13], with HCT-116 [14] and in the series with MCF7 was Active. Also, the outcome with HCT-116 [15], with HCT-116 [16], in the series with HCT-116 [18], in the series with HCT-116 [20], in the series with HCT-116 [21] and in the series with HCT-116 [22] was Active. For the same compound, the Activity result in the series with HCT-116 [2] is “Dose-Dependent Effect”; in the series on TERT-RPE1 it was “Non-Toxic”. Also, the inhibition result in the series on HCT-116 [10] and in the series with HCT-116 [11] was “inactive” each time. Besides, the result with HCT-116 [17] was inactive. The selectivity ratio in series [19] was about 100.

For `O=C(c1cc(Br)ccc1O)c1[nH]c(Br)c(Cl)c1Br`, the result with HCT-116 [1], in the series with HCT-116 [3], in the series on HCT-116 [4], in the series on HCT-116 [5], in the series with HCT-116 [6] and with HCT-116 [7] was Active. Also, the result in the series on HCT-116 [8], in the series with HCT-116 [9], in the series on HCT-116 [12], in the series with HCT-116 [13], in the series on HCT-116 [14] and in the series with MCF7 was Active. Also, the outcome with HCT-116 [15], in the series on HCT-116 [16], in the series on HCT-116 [18], in the series on HCT-116 [20], with HCT-116 [21] and in the series on HCT-116 [22] was Active. In addition, the Activity result with HCT-116 [2] was “Dose-Dependent Effect”; in the series on TERT-RPE1 it was “Non-Toxic”. The inhibition result in the series on HCT-116 [10] and with HCT-116 [11] was “inactive” in each case. The outcome in the series with HCT-116 [17] was inactive. For the same compound, the selectivity ratio in [19] was about 100.

As to `O=C(c1cc(Br)ccc1O)c1[nH]c(Cl)c(Cl)c1Br`, the outcome in the series on HCT-116 [1], with HCT-116 [3], in the series with HCT-116 [4], with HCT-116 [5], in the series with HCT-116 [6] and with HCT-116 [7] was Active. Besides, the outcome with HCT-116 [8], with HCT-116 [9], in the series with HCT-116 [12], with HCT-116 [13], in the series with HCT-116 [14] and with MCF7 was Active. For the same compound, the outcome in the series on HCT-116 [15], with HCT-116 [16], in the series on HCT-116 [18], in the series on HCT-116 [20], in the series on HCT-116 [21] and in the series with HCT-116 [22] was Active. For the same compound, the Activity entry was “Dose-Dependent Effect” with HCT-116 [2] and “Non-Toxic” in the series with TERT-RPE1. Besides, the inhibition entry in the series on HCT-116 [10] and with HCT-116 [11] was “inactive” in each case. Also, the result with HCT-116 [17] was inactive. Besides, the selectivity ratio in series [19] was about 100.

As to `O=C(c1cc(Br)cc(Br)c1O)c1[nH]c(Br)c(Br)c1Br`, the outcome in the series on HCT-116 [1], with HCT-116 [3], in the series with HCT-116 [4], in the series on HCT-116 [5], with HCT-116 [6] and in the series on HCT-116 [7] was Active. Moreover, the outcome in the series with HCT-116 [8], with HCT-116 [9], in the series with HCT-116 [12], in the series on HCT-116 [13], in the series on HCT-116 [14] and with MCF7 was Active. Further, the outcome in the series with HCT-116 [15], in the series on HCT-116 [16], in the series with HCT-116 [18], with HCT-116 [20], with HCT-116 [21] and with HCT-116 [22] was Active. The inhibition entry with HCT-116 [10] and in the series with HCT-116 [11] was “inactive” throughout. Besides, the result with HCT-116 [17] was inactive. The Activity entry in the series with TERT-RPE1 is “Non-Toxic”.

As to `O=C(c1cc(Br)ccc1O)c1[nH]c(Br)c(Br)c1Br`, the outcome in the series on HCT-116 [1], in the series on HCT-116 [3], in the series on HCT-116 [4], in the series with HCT-116 [5], in the series with HCT-116 [6] and in the series with HCT-116 [7] was Active. Also, the result with HCT-116 [8], with HCT-116 [9], with HCT-116 [12], with HCT-116 [13], in the series with HCT-116 [14] and with MCF7 was Active. The outcome in the series on HCT-116 [15], with HCT-116 [16], in the series with HCT-116 [18], in the series on HCT-116 [20], with HCT-116 [21] and with HCT-116 [22] was Active. In addition, the Activity result was “Dose-Dependent Effect” in the series with HCT-116 [2] and “Non-Toxic” in the series with TERT-RPE1. In addition, the inhibition result in the series on HCT-116 [10] and in the series on HCT-116 [11] was “inactive” each time. In addition, the outcome in the series on HCT-116 [17] was inactive. Besides, in series [19], the selectivity ratio was about 100.
